In PMC5109833 (Journal of medicinal chemistry, 2015):
Like-named read-outs stand apart in the source and are kept apart here. Peptide text beside a SMILES is read from it.

Assays:
[1] = tested on: pSTAT6 (Tyr641) in Beas-2B cells; experiment: Inhibition of STAT6 Tyr641 phosphorylation in intact Beas-2B cells; type: cell-based, human; conditions: for pSTAT6 inhibition potency (in words): IL-4, Figure 4B
How it was run: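 Beas-2B cells seeded at 3.0 × 10^5 cells/well the day before. Prodrug added from DMSO stocks (5–10 μM stock) for 2 h, then IL-4 2 ng/mL for 1 h. Cells washed in cold PBS, lysed with PMSF, and protein measured by Lowry. 15–30 µg run on 10% SDS-PAGE and probed for pSTAT6 Tyr641 with ECL detection, then stripped and reprobed for total STAT6. Bands quantified densitometrically.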

Beas-2B cells = experiment: Beas-2B cell viability/proliferation, MTS assay, 72 h; type: cell-based, human; conditions: 72 h exposure
How it was run: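 Beas-2B cells seeded at 2000 cells/well. Test compound made as 10 mM DMSO stock, serially diluted in DMSO, and equal amounts of each dilution added. Incubation at 37 °C for 72 h. Medium then replaced with 1:5 MTS/PBS for a further 1 h. Viable cells estimated from optical density at 490 nm.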

pAkt in MDA-MB-468 cells = experiment: Inhibition of EGF-stimulated pAkt in MDA-MB-468 cells; type: cell-based, human; conditions: serum starved MDA-MB-468, EGF
[2] = tested on: pSTAT5 in CD4+ T lymphocytes; type: cell-based; conditions: primary mouse CD4+ T lymphocytes
How it was run: (§1)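 CD4+ T cells magnetically sorted from C57BL/6J mice. Activated on plate-bound anti-CD3 and/or anti-CD28 with IL-2 or IL-4 for 15 min. Lysed in kinase lysis buffer with protease inhibitors, 10 mM NaF and 1 mM Na3VO4. Protein equalised by Bradford, then immunoblotted for phospho-STAT5 Tyr694/STAT5 or phospho-STAT6 Tyr641/STAT6.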

[3] = tested on: CCL26 (eotaxin-3) mRNA in Beas-2B cells; experiment: Inhibition of IL-13 stimulated CCL26; type: cell-based, human; conditions: IL-13, 100 nM
How it was run: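 Beas-2B cells plated at 4 × 10^5 cells/well and held overnight in complete medium, then serum-starved 2 h. Pretreated with test compound 2 h, then stimulated with IL-13 overnight in serum-free medium. RNA extracted with Trizol and reverse transcribed. CCL26 quantified relative to β-actin by TaqMan real-time PCR.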

STAT6 (SH2 domain) = biological target: T1, STAT6 (SH2 domain) (Homo sapiens, UniProt P42226); experiment: Fluorescence polarization assay of affinity for STAT6; type: binding
T1 sequence (P42226 517-632 limits assumed): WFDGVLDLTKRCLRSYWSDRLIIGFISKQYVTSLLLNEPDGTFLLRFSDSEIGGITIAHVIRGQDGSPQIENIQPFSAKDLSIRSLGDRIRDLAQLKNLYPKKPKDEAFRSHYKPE

[4] = tested on: pSTAT6 in CD4+ T lymphocytes; type: cell-based; conditions: primary mouse CD4+ T lymphocytes, Figure S2
How it was run: as §1

[5] = tested on: pSTAT6 (Tyr641) in Beas-2B cells; conditions: IL-4 and IL-13 stimulated; cited from earlier work

CC(C)(C)C(=O)OCOP(=O)(OCOC(=O)C(C)(C)C)C(F)(F)c1ccc(/C=C/C(=O)N[C@H](C(=O)N2CCC[C@H]2C(=O)Nc2ccccc2)C(C)(C)C)cc1 [compound 30]
loss of pSTAT6 inhibition potency relative to 29 ([1]; IL-4): approximately 25 fold
cell viability (in words) (Beas-2B cells): the fraction of viable cells paralleled pSTAT6 inhibition
lowest concentration with potent inhibition of pAkt (pAkt in MDA-MB-468 cells): 100 nM
inhibition of IL-2 mediated STAT5 phosphorylation [2]: not an inhibitor of pSTAT5

CC(C)(C)C(=O)OCOP(=O)(OCOC(=O)C(C)(C)C)C(F)(F)c1ccc(/C=C/C(=O)N[C@H](C(=O)N2CCC[C@H]2C(=O)N(c2ccccc2)c2ccccc2)C(C)(C)C)cc1 [compound 28]
concentration giving complete inhibition of pSTAT6 ([1]; prodrug 2 h, IL-4 1 h): 500 nM
concentration giving significant inhibition of pSTAT6 ([1]; prodrug 2 h, IL-4 1 h): 100 nM
effect on cell viability at concentrations ≤1 µM (Beas-2B cells): did not affect viability
inhibition of IL-2 mediated STAT5 phosphorylation [2]: robust inhibition

C/C(=C\C(=O)N[C@H](C(=O)N1CCC[C@H]1C(=O)N(C)c1ccccc1)C(C)(C)C)c1ccc(C(F)(F)P(=O)(OCOC(=O)C(C)(C)C)OCOC(=O)C(C)(C)C)cc1 [compound 31]
pSTAT6 inhibition potency (in words) [1]: retains potency
cell viability (in words) (Beas-2B cells): nearly identical to that of 29
inhibition of pAkt at 5 µM (pAkt in MDA-MB-468 cells): mild inhibition
inhibition of IL-2 mediated STAT5 phosphorylation [2]: robust inhibition
inhibition of CCL26 mRNA expression at 100 nM [3]: > 50%

CN(C(=O)[C@@H]1CCCN1C(=O)[C@@H](NC(=O)/C=C/c1ccc(C(F)(F)P(=O)(OCOC(=O)C(C)(C)C)OCOC(=O)C(C)(C)C)cc1)C(C)(C)C)c1ccccc1 [compound 29]
concentration giving nearly complete inhibition of pSTAT6 ([1]; prodrug 2 h, IL-4 1 h): 100 nM
concentration giving significant inhibition of pSTAT6 ([1]; prodrug 2 h, IL-4 1 h): 50 nM
effect on cell viability at concentrations ≤1 µM (Beas-2B cells): did not affect viability
inhibition of pAkt at 5 µM (pAkt in MDA-MB-468 cells): mild inhibition
inhibition of IL-2 mediated STAT5 phosphorylation [2]: robust inhibition

C/C(=C\C(=O)N[C@H](C(=O)N1CCCC1/C=C/CCc1ccccc1)C(C)(C)C)c1ccc(OP(=O)(O)O)cc1 (stereo partly drawn) [compound 25]
IC50 (STAT6 (SH2 domain)): 500 nM

CC[C@H](C)[C@H](NC(=O)[C@H](CC(C)C)NC(=O)[C@H](CC(=O)O)NC(=O)[C@H](CCC(N)=O)NC(=O)[C@H](Cc1ccccc1)NC(=O)[C@@H]1CCCN1C(=O)[C@H](CCCCN)NC(=O)[C@H](Cc1ccc(OP(=O)(O)O)cc1)NC(C)=O)C(N)=O [compound 1, Ac-pTyr-Lys-Pro-Phe-Gln-Asp-Leu-Ile-NH2] (HELM PEPTIDE1{[ac].[O=C([C@H](Cc1ccc(OP(=O)(O)O)cc1)N[*:1])[*:2]].K.P.F.Q.D.L.I.[am]}$$$$V2.0)
IC50 (STAT6 (SH2 domain)): 2000 nM

C/C(=C\C(=O)N[C@H](C(=O)N1CCC[C@H]1C(=O)N(C)C1CCCCC1)C(C)(C)C)c1ccc(C(F)(F)P(=O)(OCOC(=O)C(C)(C)C)OCOC(=O)C(C)(C)C)cc1 [compound 32]
pSTAT6 inhibition potency (in words) [1]: high potency
cell viability (in words) (Beas-2B cells): nearly identical to that of 29
inhibition of IL-2 mediated STAT5 phosphorylation [2]: robust inhibition

CC(C)(C)[C@H](NC(=O)/C=C/c1ccc(OP(=O)(O)O)cc1)C(=O)N1CCC[C@H]1C(=O)N(c1ccccc1)c1ccc(I)cc1 [18a]
IC50 (STAT6 (SH2 domain)): 40 nM

CC(C)(C)C(=O)OCOP(=O)(OCOC(=O)C(C)(C)C)C(F)(F)c1ccc(/C=C/C(=O)N[C@H](C(=O)N2CCC[C@H]2C(=O)N(c2ccccc2)c2ccc(I)cc2)C(C)(C)C)cc1 [compound 17]
inhibition of IL-4 stimulated pSTAT6 [4]: relatively weak
inhibition of CCL26 mRNA expression at 100 nM [3]: > 50%
concentration giving significant inhibition of pSTAT6 [5]: ≥ 1 µM
